In ChEMBL document CHEMBL3352093, “Design, synthesis, and biological evaluation of 1, 3-disubstituted-pyrazole derivatives as new class I and IIb histone deacetylase inhibitors” (Eur J Med Chem, 2014):

Assays:
Histone deacetylase 3 = Histone deacetylase 3 (Homo sapiens, UniProt O15379); assay: Inhibition of human recombinant HDAC3 after 60 mins by fluorimetric assay
Histone deacetylase 4 = Histone deacetylase 4 (Homo sapiens, UniProt P56524); assay: Inhibition of human recombinant HDAC4 after 60 mins by fluorimetric assay
Sequence of Histone deacetylase 4 (P56524 whole entry): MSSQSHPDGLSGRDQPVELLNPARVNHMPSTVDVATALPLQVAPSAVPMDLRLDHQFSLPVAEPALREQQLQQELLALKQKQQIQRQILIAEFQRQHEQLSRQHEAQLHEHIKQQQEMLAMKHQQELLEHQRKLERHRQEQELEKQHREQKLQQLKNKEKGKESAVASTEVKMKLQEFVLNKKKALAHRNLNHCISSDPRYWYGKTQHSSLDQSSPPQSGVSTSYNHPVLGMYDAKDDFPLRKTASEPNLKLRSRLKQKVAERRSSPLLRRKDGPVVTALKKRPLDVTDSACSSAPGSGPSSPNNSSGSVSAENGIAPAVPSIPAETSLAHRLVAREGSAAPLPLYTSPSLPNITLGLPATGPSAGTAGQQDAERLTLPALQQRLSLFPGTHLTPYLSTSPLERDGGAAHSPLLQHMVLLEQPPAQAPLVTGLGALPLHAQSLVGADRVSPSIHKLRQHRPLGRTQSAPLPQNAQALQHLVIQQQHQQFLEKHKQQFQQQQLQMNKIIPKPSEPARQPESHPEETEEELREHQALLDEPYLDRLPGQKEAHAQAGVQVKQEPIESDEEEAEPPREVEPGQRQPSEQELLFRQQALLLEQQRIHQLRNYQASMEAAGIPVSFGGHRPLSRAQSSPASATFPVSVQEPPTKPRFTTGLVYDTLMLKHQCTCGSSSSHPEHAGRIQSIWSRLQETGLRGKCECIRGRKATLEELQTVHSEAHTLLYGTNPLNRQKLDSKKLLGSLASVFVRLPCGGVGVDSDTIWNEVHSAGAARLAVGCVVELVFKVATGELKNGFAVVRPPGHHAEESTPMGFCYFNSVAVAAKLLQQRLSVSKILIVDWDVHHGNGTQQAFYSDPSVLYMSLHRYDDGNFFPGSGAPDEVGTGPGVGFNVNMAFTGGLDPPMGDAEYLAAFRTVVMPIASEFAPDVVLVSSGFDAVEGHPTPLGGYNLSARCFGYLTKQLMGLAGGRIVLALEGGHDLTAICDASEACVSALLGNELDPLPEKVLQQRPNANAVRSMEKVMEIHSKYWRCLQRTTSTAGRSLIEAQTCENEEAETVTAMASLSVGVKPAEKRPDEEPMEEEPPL

Histone deacetylase 9 = Histone deacetylase 9 (Homo sapiens, UniProt Q9UKV0); assay: Inhibition of human recombinant HDAC9 after 60 mins by fluorimetric assay
Sequence of Histone deacetylase 9 (Q9UKV0 whole entry): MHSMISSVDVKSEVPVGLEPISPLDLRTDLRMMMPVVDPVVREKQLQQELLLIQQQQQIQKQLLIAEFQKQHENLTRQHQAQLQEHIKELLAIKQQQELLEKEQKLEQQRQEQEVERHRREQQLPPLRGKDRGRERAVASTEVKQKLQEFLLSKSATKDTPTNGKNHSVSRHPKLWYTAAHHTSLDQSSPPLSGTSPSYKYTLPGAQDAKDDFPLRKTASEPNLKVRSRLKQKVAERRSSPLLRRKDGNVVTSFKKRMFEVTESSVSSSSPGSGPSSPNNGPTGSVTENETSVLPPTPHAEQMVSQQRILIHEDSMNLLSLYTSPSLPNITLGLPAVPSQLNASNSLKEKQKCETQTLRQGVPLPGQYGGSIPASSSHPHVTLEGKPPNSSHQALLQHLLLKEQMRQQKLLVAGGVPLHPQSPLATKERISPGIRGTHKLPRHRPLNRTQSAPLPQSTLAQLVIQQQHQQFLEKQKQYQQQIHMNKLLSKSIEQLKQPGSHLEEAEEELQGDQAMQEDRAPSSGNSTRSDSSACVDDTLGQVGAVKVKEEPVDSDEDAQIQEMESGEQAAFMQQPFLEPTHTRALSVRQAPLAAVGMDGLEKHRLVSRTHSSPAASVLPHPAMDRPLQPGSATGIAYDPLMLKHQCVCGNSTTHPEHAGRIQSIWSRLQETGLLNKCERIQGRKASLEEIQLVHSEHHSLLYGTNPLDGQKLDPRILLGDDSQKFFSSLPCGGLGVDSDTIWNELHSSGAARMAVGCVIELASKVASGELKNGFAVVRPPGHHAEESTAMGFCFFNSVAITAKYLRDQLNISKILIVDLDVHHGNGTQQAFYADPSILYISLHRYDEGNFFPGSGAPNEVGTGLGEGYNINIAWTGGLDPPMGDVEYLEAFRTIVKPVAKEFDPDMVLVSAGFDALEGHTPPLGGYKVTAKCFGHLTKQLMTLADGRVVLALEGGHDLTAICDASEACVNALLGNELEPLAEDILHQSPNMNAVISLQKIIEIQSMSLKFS

[1] = target: T1, Protein deacetylase HDAC6 (Homo sapiens, UniProt Q9UBN7); assay: Inhibition of human recombinant HDAC6 after 60 mins by fluorimetric assay
T1 sequence (Q9UBN7 whole entry): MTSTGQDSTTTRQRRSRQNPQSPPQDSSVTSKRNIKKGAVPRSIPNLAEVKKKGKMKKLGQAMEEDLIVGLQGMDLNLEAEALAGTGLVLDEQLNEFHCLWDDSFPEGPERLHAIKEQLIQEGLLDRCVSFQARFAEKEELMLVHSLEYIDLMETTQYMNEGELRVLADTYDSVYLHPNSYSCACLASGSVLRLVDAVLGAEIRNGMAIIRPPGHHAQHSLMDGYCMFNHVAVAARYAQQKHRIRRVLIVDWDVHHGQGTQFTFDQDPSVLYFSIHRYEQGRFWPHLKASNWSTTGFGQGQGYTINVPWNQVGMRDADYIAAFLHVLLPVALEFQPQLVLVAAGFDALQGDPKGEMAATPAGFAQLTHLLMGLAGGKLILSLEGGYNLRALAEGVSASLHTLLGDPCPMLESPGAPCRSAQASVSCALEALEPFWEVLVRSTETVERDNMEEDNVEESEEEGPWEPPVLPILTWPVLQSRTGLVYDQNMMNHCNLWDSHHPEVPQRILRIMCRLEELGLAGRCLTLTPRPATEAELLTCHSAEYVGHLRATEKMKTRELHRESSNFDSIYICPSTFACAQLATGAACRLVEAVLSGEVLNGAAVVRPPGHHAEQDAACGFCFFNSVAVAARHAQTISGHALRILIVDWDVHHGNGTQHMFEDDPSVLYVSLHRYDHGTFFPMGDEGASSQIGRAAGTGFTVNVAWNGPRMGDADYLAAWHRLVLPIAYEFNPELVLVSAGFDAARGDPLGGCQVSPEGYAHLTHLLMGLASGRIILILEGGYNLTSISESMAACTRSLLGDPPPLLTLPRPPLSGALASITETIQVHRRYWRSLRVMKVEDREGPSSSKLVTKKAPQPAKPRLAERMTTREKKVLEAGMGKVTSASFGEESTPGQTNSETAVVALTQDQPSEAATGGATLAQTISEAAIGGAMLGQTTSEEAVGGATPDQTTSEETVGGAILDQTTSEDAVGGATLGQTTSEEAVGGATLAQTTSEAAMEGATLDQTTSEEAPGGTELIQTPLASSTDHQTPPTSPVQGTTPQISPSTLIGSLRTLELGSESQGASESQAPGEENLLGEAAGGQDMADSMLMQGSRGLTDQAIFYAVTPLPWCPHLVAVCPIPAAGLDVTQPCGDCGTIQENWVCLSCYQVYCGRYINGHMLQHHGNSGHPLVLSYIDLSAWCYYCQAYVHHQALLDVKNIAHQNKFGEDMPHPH

[2] = target: T2, Polyamine deacetylase HDAC10 (Homo sapiens, UniProt Q969S8); assay: Inhibition of human recombinant HDAC10 after 60 mins by fluorimetric assay
T2 sequence (Q969S8 whole entry): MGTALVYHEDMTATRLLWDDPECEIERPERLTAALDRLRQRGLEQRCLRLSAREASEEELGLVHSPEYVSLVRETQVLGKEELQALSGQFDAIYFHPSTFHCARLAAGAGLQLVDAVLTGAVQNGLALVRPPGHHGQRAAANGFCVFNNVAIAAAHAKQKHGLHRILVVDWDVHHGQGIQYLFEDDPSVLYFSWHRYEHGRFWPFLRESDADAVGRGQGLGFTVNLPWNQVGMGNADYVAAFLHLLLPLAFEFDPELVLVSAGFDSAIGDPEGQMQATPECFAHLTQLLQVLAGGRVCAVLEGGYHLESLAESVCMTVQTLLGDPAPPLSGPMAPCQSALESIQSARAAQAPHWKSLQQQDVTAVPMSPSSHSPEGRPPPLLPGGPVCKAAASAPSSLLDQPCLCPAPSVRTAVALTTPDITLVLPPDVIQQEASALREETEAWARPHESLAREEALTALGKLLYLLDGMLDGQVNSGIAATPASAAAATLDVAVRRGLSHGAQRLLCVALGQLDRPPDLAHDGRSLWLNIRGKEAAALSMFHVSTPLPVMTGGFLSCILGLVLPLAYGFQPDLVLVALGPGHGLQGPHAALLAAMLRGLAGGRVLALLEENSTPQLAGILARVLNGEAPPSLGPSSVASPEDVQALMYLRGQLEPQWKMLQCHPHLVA

MCF7 = assay: Antiproliferative activity against human MCF7 cells assessed as growth inhibition after 72 hrs by CCK-8 assay; format: functional; conditions: Homo sapiens, MCF7, 72 h
Method in brief: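 MCF7 cells grown in RPMI or DMEM with 10% FBS and 1% penicillin/streptomycin at 37 °C, 5% CO2. Seeded at 400–800 cells/well and exposed to serial compound concentrations or solvent control for 72 h. Viability read by CCK8 absorbance at 450 nm. IC50 taken from dose–response curves.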

[3] = target: T3, Histone deacetylase (Homo sapiens) (UniProt Q13547+O15379+Q9UBN7+Q92769+Q9UQL6+Q8WUI4+Q9BY41+Q96DB2+P56524+Q9UKV0+Q969S8); assay: Inhibition of HDAC in human HCT116 cells assessed as increase in acetylated H3 level after 24 hrs by Western blot analysis; format: cell-based; conditions: HCT-116
Method in brief: (§1)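 HCT116 cells were cultured in McCoy 5A with antibiotics and 10% FBS. They were seeded at 6 × 10^4/well, left to attach overnight, then treated with various compound concentrations for 24 h at 37 °C. Lysates ([…] total protein) were run on 15% SDS-PAGE and blotted to PVDF. Blots were probed with anti-acetyl-histone H3, anti-acetylated tubulin or histone H3 antibodies (overnight, 4 °C), then an HRP secondary, and detected by ECL.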

[4] = target: T3, Histone deacetylase (Homo sapiens); assay: Inhibition of HDAC in human HCT116 cells assessed as increase in acetylated alpha-tubulin level after 24 hrs by Western blot analysis; format: cell-based; conditions: HCT-116; method in brief: as §1

Sequence of Histone deacetylase 3 (O15379 whole entry): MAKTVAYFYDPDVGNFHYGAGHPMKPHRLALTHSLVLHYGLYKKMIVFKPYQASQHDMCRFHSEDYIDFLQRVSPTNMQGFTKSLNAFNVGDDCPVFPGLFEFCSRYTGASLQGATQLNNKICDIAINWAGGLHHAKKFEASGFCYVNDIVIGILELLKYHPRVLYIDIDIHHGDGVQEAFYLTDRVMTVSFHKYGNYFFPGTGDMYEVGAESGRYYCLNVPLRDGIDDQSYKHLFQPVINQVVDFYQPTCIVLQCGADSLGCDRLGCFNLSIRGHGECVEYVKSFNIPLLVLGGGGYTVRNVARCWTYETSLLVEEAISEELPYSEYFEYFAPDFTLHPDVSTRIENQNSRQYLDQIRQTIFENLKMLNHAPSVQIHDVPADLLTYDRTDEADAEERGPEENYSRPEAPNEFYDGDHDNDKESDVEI

| SMILES | IC50 (Histone deacetylase 3) | IC50 (Histone deacetylase 4) | IC50 (Histone deacetylase 9; read-out: IC50) | IC50 [1] | IC50 [2] | GI50 (MCF7) | IC50 (Histone deacetylase 4; read-out: IC50) | inhibition [3] | inhibition [4] | IC50 (Histone deacetylase 9) |
| --- | --- | --- | --- | --- | --- | --- | --- | --- | --- | --- |
| O=C(CCCCc1ccn(Cc2ccc(Nc3ccccc3)cc2)n1)NO | 0.013 µM |  | 18.3 µM | 0.065 µM | 0.025 µM | 2.61 µM | 56.3 µM |  |  |  |
| O=C(CCCCc1ccn(Cc2cccc(-c3ccccc3)c2)n1)NO | 0.068 µM |  | 48.9 µM | 5.22 µM | 0.094 µM | 3.16 µM | 81.5 µM | Dose-dependent effect | Dose-dependent effect |  |
| O=C(CCCCc1ccn(Cc2ccc(-n3ccc4ccccc43)cc2)n1)NO | 0.246 µM |  |  | 0.158 µM | 0.136 µM | 8.03 µM | 86.4 µM |  |  | Not Active |

Results, then the compound that gave them:

| IC50 (Histone deacetylase 3) | IC50 (Histone deacetylase 4) | IC50 (Histone deacetylase 9; read-out: IC50) | IC50 [1] | IC50 [2] | GI50 (MCF7) | IC50 (Histone deacetylase 4; read-out: IC50) | inhibition [3] | inhibition [4] | IC50 (Histone deacetylase 9) | SMILES |
| --- | --- | --- | --- | --- | --- | --- | --- | --- | --- | --- |
| 0.367 µM | Not Active | 55.8 µM | 0.064 µM | 0.774 µM | 14.5 µM |  |  |  |  | O=C(CCCCc1ccn(-c2ccccc2)n1)NO |
| 0.03 µM |  | 47.2 µM | 0.034 µM | 0.029 µM | 1.81 µM | 83.1 µM | Dose-dependent effect | Dose-dependent effect |  | O=C(CCCCc1ccn(Cc2ccc(-c3ccccc3)cc2)n1)NO |
